# Read-outs that look alike come from different tables or passages of the source.
# How the values were obtained:
# human PDE7A1 = human PDE7A1 (Homo sapiens, UniProt Q13946); test: Fission yeast 5FOA growth assay / HTS, PDE7A-expressing strain CHP1189; type: cell-based; conditions: for average OD600 in PDE7A HTS: 20μM compound, 48 hours growth in 5FOA medium, duplicate; for stimulation of 5FOA-resistant growth, PDE7A-expressing strain: range of concentrations, 48 hours, OD600
# Outline: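 Fission yeast strain CHP1189 carries human PDE7A in place of cgs2, plus gpa2Δ, pap1Δ and fbp1-ura4/fbp1-lacZ reporters. It was grown to exponential phase in EMM with 2.5 mM cAMP, then resuspended in 5FOA medium at 1 × 10^5 cells/ml. Compounds were mostly at 20μM, in duplicate, with DMSO negative and 5mM cAMP positive controls. Growth was 48 h at 30°C, read as OD600. Per-plate Z scores were combined into a composite Z score.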
# PDE7B = PDE7B (Homo sapiens, UniProt Q9NP56); test: In vitro PDE enzyme assay; type: biochemical; conditions: for IC50 on PDE7B relative to PDE7A: in vitro enzyme assays, PDE7B vs PDE7A
# Outline: (§1)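 Radiometric PDE assay with 25nM initial 3H-cAMP for 15 min, over which the hydrolysis rate was constant. 3H-AMP was separated by Ba(OH)2 precipitation and remaining cAMP counted by scintillation. PDE7A was commercial; PDE7B was a gift. IC50 is the concentration halving the hydrolysis rate relative to vehicle controls. PDE7B Km came from Michaelis-Menten kinetics, analysed by Lineweaver-Burke and Eadie-Hofstee plots.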
# human PDE7B1 = human PDE7B1 (Homo sapiens, UniProt Q9NP56); test: Fission yeast 5FOA growth assay, PDE7B-expressing strain; type: cell-based; conditions: range of concentrations, 48 hours, OD600
# Outline: (§2)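 5FOA growth assays, run as in the PDE7A screen, used fission yeast strains expressing human PDE4A1, PDE4B2, PDE4D3 or PDE7B1 from the cgs2 locus. Compound was added over a concentration range, with DMSO kept below 0.2%. Cultures grew 48 h at 30°C. OD600 is the mean of four wells.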
# [1] = test system: TNFα release by LPS-treated U937 cells; test: TNFα release assay in PMA-activated, LPS-treated U937 cells; type: cell-based, human; conditions: for TNFα release, combined with rolipram, 3 hours LPS / TNFα release, combined with rolipram, 20 hours LPS: 10μM each, compared to rolipram alone
# Outline: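 U937 cells at 10^6 cells/ml in RPMI 1640 with 10% FBS were primed 17 hr with 300 ng/ml PMA. Aliquots of […] were diluted with equal medium and given 10 μM compound, alone or with rolipram, for 1 hr; vehicle was ethanol with <0.1% DMSO. LPS (25 μg/ml) followed, and supernatant TNFα was measured by ELISA at 3 or 20 h. Values are % of vehicle, 2–6 independent experiments, paired one-tailed t-test.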
# PDE7A = PDE7A (Homo sapiens, UniProt Q13946); test: In vitro PDE enzyme assay; type: biochemical
# Outline: as §1
# PDE11A = PDE11A (Homo sapiens, UniProt Q9HCR9); test: Fission yeast 5FOA growth assay, PDE11A-expressing strain; type: cell-based; conditions: data not shown
# Outline: (§3)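 Fission yeast 5FOA growth assays used strains each expressing one mammalian PDE, read as OD600. For cGMP-specific PDEs, strains lacked adenylate cyclase and the 5FOA medium contained 30μM to 1mM cGMP.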
# PDE2A = PDE2A (Homo sapiens, UniProt O00408); test: Fission yeast 5FOA growth assay, PDE2A-expressing strain; type: cell-based; conditions: data not shown
# Outline: as §3
# [2] = target: PDE4D catalytic domain (residues 86-413 of PDE4D2) (Homo sapiens, UniProt Q08499); test: In vitro enzyme assay, PDE4D catalytic domain; type: biochemical
# Outline: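 PDE4D catalytic domain (PDE4D2 residues 86-413) was expressed in and purified from E. coli and tested in the 3H-cAMP hydrolysis assay with Ba(OH)2 precipitation. Enzyme was at 16 nM with 25 nM test compound across varying cAMP concentrations. A separate panel used 2μM compound against PDE4A, PDE4B and PDE4D catalytic domains.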
# human PDE4D3 = human PDE4D3 (Homo sapiens, UniProt Q08499); test: Fission yeast 5FOA growth assay, PDE4D3-expressing strain; type: cell-based; conditions: dose response, 48 hours
# Outline: as §2
# human PDE4A1 = human PDE4A1 (Homo sapiens, UniProt P27815); test: Fission yeast 5FOA growth assay, PDE4A1-expressing strain; type: cell-based; conditions: dose response, 48 hours
# Outline: as §2
# [3] = target: full-length PDE4D2 (residues 1-507) (Homo sapiens, UniProt Q08499); test: In vitro enzyme assay, full-length PDE4D2; type: biochemical; conditions: data not shown
# human PDE4B2 = human PDE4B2 (Homo sapiens, UniProt Q07343); test: Fission yeast 5FOA growth assay, PDE4B2-expressing strain; type: cell-based; conditions: dose response, 48 hours
# Outline: as §2
# PDE10A = test: Fission yeast 5FOA growth assay, PDE10A-expressing strain; type: cell-based; conditions: 40μM compound, data not shown
# Outline: as §3
# PDE8A = PDE8A (Homo sapiens, UniProt O60658); test: Fission yeast 5FOA growth assay, PDE8A-expressing strain; type: cell-based; conditions: data not shown
# Outline: as §3
# PDE1B = PDE1B (Homo sapiens, UniProt Q01064); test: Fission yeast 5FOA growth assay, PDE1B-expressing strain; type: cell-based; conditions: data not shown
# Outline: as §3
# PDE3B = PDE3B (Homo sapiens, UniProt Q13370); test: Fission yeast 5FOA growth assay, PDE3B-expressing strain; type: cell-based; conditions: data not shown
# Outline: as §3
# PDE5A = PDE5A (Homo sapiens, UniProt O76074); test: Fission yeast 5FOA growth assay, PDE5A-expressing strain; type: cell-based; conditions: data not shown
# Outline: as §3
# mouse PDE4A1 = target: T1, mouse PDE4A1 (Mus musculus, UniProt O89084); test: Fission yeast HTS, mouse PDE4A1-expressing strain; type: cell-based; conditions: 20μM
# T1 sequence (O89084 1-610 isoform O89084-2): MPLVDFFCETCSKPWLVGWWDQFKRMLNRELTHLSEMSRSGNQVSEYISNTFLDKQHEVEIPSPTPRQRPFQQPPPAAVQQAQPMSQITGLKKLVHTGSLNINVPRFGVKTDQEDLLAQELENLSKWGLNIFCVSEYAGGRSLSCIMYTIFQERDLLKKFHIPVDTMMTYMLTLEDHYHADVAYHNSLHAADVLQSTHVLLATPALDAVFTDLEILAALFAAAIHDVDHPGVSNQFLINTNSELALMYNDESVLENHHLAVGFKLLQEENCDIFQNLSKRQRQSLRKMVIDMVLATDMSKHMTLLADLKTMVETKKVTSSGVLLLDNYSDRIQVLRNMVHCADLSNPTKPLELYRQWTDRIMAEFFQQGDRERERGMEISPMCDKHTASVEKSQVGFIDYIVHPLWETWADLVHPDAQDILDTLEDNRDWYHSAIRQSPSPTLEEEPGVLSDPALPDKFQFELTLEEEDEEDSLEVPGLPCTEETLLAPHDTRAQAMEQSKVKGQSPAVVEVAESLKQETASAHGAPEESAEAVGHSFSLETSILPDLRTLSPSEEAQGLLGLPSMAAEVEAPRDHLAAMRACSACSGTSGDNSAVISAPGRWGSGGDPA
# PDE1C = PDE1C (Homo sapiens, UniProt Q14123); test: Fission yeast 5FOA growth assay, PDE1C-expressing strain; type: cell-based; conditions: data not shown
# Outline: as §3
# PDE9A = PDE9A (Homo sapiens, UniProt O76083); test: Fission yeast 5FOA growth assay, PDE9A-expressing strain; type: cell-based; conditions: data not shown
# Outline: as §3
# [4] = 10μM, 1 hr pretreatment, vs vehicle-treated control
# Chain of PDE7B (Q9NP56 whole entry, species assumed): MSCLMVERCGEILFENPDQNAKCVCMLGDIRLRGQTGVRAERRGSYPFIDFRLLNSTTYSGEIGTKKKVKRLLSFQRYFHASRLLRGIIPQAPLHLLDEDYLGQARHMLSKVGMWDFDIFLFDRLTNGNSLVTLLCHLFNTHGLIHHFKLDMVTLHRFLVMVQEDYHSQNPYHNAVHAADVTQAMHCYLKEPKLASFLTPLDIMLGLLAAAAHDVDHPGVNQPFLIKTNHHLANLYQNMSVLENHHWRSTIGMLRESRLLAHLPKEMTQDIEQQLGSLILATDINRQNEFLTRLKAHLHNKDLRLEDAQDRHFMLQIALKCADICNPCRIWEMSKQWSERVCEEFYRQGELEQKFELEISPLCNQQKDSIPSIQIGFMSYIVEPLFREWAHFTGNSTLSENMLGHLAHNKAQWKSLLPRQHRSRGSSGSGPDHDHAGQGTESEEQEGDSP
# Chain of PDE4D catalytic domain (residues 86-413 of PDE4D2) (Q08499 388-715): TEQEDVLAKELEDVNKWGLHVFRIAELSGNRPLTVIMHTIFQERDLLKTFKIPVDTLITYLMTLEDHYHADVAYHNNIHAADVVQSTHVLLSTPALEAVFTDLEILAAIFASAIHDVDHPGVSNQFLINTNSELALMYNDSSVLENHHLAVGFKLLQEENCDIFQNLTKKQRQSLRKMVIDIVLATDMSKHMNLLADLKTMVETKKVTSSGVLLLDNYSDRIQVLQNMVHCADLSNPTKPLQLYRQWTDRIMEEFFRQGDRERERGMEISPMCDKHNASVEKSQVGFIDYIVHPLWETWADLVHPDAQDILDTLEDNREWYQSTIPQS
# Chain of human PDE7A1 (Q13946 whole entry): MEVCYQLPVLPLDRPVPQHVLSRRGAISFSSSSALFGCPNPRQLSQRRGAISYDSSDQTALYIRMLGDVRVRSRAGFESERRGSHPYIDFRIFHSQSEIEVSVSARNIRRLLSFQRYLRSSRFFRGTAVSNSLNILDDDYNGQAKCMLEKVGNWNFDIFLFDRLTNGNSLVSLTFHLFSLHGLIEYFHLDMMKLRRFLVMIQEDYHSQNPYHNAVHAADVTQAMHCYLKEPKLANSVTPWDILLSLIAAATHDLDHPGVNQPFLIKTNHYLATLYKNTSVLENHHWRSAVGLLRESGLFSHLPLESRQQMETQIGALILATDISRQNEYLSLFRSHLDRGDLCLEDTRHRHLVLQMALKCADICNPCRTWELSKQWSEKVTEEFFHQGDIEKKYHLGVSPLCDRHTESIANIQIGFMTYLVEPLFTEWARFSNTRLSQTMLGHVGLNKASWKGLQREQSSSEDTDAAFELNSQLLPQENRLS
# Chain of human PDE7B1 (Q9NP56 whole entry): as the sequence (Q9NP56 whole entry, species assumed) above
# Chain of PDE7A (Q13946 whole entry, species assumed): as the sequence (Q13946 whole entry) above
# Chain of PDE2A (O00408 whole entry, species assumed): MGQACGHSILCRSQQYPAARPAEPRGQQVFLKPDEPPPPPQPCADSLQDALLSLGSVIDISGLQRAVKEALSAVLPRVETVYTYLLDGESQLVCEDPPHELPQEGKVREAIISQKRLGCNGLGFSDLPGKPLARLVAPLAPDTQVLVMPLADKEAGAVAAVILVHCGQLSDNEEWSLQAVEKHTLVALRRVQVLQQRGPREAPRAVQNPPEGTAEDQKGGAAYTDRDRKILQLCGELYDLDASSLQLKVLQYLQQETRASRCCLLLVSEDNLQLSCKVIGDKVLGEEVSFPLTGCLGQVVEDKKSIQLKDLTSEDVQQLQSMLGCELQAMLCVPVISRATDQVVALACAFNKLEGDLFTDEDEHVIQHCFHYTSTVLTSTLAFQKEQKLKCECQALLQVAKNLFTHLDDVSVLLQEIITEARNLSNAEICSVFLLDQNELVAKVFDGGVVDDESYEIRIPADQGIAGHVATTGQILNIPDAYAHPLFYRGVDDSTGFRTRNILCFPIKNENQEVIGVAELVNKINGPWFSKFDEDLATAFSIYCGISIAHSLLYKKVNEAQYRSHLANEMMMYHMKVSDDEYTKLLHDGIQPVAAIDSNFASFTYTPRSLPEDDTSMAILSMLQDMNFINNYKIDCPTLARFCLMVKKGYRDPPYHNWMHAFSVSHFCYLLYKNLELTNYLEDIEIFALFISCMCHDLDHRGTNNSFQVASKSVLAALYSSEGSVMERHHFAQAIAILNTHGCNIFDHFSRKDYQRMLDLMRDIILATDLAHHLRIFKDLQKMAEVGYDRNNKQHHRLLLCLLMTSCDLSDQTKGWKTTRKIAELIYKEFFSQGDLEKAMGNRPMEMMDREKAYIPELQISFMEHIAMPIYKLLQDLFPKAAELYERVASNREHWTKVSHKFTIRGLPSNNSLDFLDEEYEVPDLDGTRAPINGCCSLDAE
# Chain of PDE8A (O60658 whole entry, species assumed): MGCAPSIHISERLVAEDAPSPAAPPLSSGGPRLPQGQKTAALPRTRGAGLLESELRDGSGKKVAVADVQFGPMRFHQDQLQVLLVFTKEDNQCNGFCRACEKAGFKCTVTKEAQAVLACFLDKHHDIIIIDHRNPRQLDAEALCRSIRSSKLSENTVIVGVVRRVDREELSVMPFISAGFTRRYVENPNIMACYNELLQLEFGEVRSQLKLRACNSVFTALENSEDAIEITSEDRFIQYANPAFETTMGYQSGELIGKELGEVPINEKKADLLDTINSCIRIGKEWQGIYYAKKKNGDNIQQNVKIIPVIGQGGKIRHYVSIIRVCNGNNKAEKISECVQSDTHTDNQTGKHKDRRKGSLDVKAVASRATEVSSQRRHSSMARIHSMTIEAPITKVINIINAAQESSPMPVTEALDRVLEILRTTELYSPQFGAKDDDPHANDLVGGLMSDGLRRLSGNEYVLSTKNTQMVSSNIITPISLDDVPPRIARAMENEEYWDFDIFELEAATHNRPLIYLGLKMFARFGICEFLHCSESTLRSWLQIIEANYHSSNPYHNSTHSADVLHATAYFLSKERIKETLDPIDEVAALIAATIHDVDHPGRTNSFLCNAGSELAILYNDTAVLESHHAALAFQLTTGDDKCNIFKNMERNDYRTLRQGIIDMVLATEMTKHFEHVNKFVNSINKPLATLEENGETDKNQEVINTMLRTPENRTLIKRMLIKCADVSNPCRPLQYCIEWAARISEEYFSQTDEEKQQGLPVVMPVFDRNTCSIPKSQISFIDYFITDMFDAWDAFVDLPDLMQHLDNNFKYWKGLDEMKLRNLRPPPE
# Chain of full-length PDE4D2 (residues 1-507) (Q08499 303-809): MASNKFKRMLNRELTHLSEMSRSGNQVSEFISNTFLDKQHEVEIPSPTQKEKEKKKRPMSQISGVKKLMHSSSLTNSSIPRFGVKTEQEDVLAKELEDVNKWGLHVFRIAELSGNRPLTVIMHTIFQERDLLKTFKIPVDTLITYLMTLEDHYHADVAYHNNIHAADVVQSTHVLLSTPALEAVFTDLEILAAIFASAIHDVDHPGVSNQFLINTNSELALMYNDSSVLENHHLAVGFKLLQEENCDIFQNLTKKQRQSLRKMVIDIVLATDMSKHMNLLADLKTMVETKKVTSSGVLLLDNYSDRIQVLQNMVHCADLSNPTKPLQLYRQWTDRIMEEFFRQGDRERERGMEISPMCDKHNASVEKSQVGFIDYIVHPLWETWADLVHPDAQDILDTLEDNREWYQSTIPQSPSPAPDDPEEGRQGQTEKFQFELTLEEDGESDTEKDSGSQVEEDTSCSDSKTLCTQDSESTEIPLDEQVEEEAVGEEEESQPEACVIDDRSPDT
# Chain of human PDE4B2 (Q07343 1-564 isoform Q07343-2): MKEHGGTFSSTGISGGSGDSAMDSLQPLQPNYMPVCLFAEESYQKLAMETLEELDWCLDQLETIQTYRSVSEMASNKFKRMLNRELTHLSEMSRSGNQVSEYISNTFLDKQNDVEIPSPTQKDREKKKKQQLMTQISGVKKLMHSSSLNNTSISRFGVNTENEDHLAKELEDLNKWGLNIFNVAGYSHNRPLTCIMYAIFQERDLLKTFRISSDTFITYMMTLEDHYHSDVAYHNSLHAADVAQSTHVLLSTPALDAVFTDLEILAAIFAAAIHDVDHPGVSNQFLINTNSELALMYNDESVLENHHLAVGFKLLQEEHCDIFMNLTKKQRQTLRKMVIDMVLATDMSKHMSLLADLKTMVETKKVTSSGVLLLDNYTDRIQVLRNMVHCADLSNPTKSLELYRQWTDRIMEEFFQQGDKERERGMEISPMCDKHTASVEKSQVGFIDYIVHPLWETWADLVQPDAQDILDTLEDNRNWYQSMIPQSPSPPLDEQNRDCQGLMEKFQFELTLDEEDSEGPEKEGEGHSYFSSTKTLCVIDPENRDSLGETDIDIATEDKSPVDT
# Chain of human PDE4A1 (P27815 1-647 isoform P27815-4): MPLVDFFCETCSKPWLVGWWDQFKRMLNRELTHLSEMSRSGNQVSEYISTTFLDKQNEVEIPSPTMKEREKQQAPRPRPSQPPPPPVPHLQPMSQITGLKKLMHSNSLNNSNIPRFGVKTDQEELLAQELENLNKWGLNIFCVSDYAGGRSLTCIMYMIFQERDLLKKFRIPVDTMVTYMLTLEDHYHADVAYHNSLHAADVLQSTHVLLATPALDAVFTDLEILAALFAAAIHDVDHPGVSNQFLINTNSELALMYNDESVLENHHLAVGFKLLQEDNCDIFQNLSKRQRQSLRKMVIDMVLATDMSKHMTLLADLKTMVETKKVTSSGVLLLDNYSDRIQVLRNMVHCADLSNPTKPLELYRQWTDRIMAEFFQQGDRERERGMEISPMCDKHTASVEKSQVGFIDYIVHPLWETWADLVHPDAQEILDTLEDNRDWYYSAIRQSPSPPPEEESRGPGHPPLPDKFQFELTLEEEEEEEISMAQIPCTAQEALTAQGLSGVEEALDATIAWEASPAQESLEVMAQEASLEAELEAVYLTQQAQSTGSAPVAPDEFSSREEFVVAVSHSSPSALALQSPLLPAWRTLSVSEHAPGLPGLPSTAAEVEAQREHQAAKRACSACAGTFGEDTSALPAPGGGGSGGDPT
compound,measurement,setting,value
"C[C@]12CCC(=O)C=C1C=C[C@@H]1[C@@H]2CC[C@@]2(C)[C@H]1CC[C@@]21CCC(=O)O1 [canrenone, reference compound]",average OD600 in PDE7A HTS,human PDE7A1,> 0.821
"Cc1ccc([N+](=O)[O-])cc1S(=O)(=O)N(C)C [BRL50481, 3-(N,N-dimethylsulfonamido)-4-methyl-nitrobenzene, reference compound]",IC50 on PDE7B relative to PDE7A,PDE7B,80 fold
same,"stimulation of 5FOA-resistant growth, PDE7A-expressing strain",human PDE7A1,most effective compound for stimulation of 5FOA-resistant growth
same,"stimulation of 5FOA-resistant growth, PDE7B-expressing strain",human PDE7B1,"rather poor inhibitor of PDE7B, equal to BC11 and BC39, and far less effective than BC30"
same,"TNFα release, combined with rolipram, 3 hours LPS",[1],modestly enhances the rolipram-mediated reduction of TNFα release
same,"TNFα release, combined with rolipram, 20 hours LPS",[1],modestly enhances the rolipram-mediated reduction of TNFα release
same,IC50,"PDE7A; read-out: IC50 against PDE7A, in vitro enzyme assay",~150 nM
"N#Cc1sc2sc(C#N)c(-c3ccco3)c2c1N [BC30, 3-amino-4-(2-furyl) thieno[2,3-b]thiophene-2,5-dicarbonitrile]","effect on 5FOA growth, PDE11A strain",PDE11A,no effect on growth
same,"effect on 5FOA growth, PDE2A strain",PDE2A,no effect on growth
same,effect on Vmax of PDE4D catalytic domain,"[2]; 25 nM compound, varying cAMP",doubling the Vmax
same,effect on cAMP hydrolysis by PDE4D catalytic domain,"[2]; 2μM compound, data not shown",significantly stimulate cAMP hydrolysis
same,concentration producing the maximum increase in PDE4D catalytic domain activity,[2]; enzyme concentration 16 nM,25 nM
same,"effect on 5FOA growth, human PDE4D3 strain",human PDE4D3,no effect on the growth
same,"effect on 5FOA growth, human PDE4A1 strain",human PDE4A1,no effect on the growth
same,effect on activity of full-length PDE4D2,[3],neither BC30 nor the other compounds that stimulate the catalytic domain of PDE4D affect the activity of the full-length PDE4D2
same,IC50,PDE7B,3700 nM
same,effect on Km of PDE7B,PDE7B; data not shown,appears to increase the Km of PDE7B
same,IC50 on PDE7B relative to PDE7A,PDE7B,four-fold lower IC50 on PDE7A than PDE7B
same,PDE7A inhibition upon rescreening,"human PDE7A1; 2μM, data not shown",one of the most effective PDE7A inhibitors
same,rank of Composite Z score in PDE7A HTS,"human PDE7A1; 20μM screen, 48,176 compounds",40
same,"stimulation of 5FOA-resistant growth, PDE7A-expressing strain",human PDE7A1,very potent at low micromolar concentrations
same,"effect on 5FOA growth, human PDE4B2 strain",human PDE4B2,no effect on the growth
same,OD600 of PDE10A-expressing strain,PDE10A,0.53
same,"effect on 5FOA growth, PDE8A strain",PDE8A,no effect on growth
same,"stimulation of 5FOA-resistant growth, PDE7B-expressing strain",human PDE7B1,the best inhibitor of PDE7B
same,"TNFα release, combined with rolipram, 3 hours LPS",[1],dramatic reduction of TNFα release
same,"TNFα release, combined with rolipram, 20 hours LPS",[1],dramatic reduction of TNFα release
same,"TNFα release, compound alone, 3 hours LPS",[1]; [4],significant reduction in TNFα release
same,"TNFα release, compound alone, 20 hours LPS",[1]; [4],significant reduction in TNFα release
same,"effect on 5FOA growth, PDE1B strain",PDE1B,no effect on growth
same,"effect on 5FOA growth, PDE3B strain",PDE3B,no effect on growth
same,"effect on 5FOA growth, PDE5A strain",PDE5A,no effect on growth
same,"activity in HTS, mouse PDE4A1 strain",mouse PDE4A1,very weak activity
same,IC50,PDE7A,1100 nM
same,"effect on 5FOA growth, PDE1C strain",PDE1C,no effect on growth
same,"effect on 5FOA growth, PDE9A strain",PDE9A,no effect on growth
CC(=O)O[C@@H]1CC[C@@]2(C)[C@@H](CC[C@@H]3[C@@H]2CC[C@]2(C)C(=O)CC[C@@H]32)C1 [androsterone acetate],average OD600 in PDE7A HTS,human PDE7A1,> 0.821
"COc1ccc(C2CNC(=O)C2)cc1OC1CCCC1 (centres unmarked) [rolipram, reference compound]","TNFα release, compound alone, 20 hours LPS",[1]; [4],significant reduction in TNFα release
